Experiment [1] in a line: Compound was tested for its cytotoxicity against MGL-8 B -lymphoblasts. It counts as functional, Homo sapiens. An outline of the steps: (§1)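 Cells seeded at 1 × 10^5/mL in RPMI 1640 with 10% fetal calf serum, 2 mM L-glutamine and increasing drug concentrations. Cultured 3 days under 95% air/5% CO2. Viable cells counted microscopically after adding 0.1% erythrocin B, relative to drug-free cultures. Points are mean ± SEM, except the adenosine kinase-deficient mutant, which used duplicates.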

For another experiment, the system named is T-cell. Briefly: Compound was tested for its cytotoxicity against T- cell line. It counts as functional, cell-based. The following applies: Homo sapiens. In a few lines: as §1
In the next experiment the test system is B-cell. As to the kind of experiment: Compound was tested for its cytotoxicity against B- cell line (Wi-L2 B -lymphoblasts). It counts as functional, cell-based. The following applies: Homo sapiens. An outline of the steps:
as §1

The subject of experiment [2] is L1210. As to the kind of experiment: Inhibition of DNA synthesis in L1210 cells by the compound was determined the reduced incorporation of incorporation of [3H]dThd into DNA at concentration of 50 uM. It counts as functional. Conditions: Mus musculus. An outline of the steps: (§2)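 Cultured L1210 cells exposed to drug at 25, 50 or 100 µM. Label incorporation measured: [3H]dThd into DNA, [5-3H]Urd into RNA, [4,5-3H]L-Leu into protein. Values are percent inhibition of incorporation.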

In experiment [3] the test system is L1210. As to the kind of experiment: Effect of compound on macromolecular synthesis in L1210 cells in culture; 8.5-17uM. Conditions: Mus musculus. It counts as functional, cell-based.
Experiment [4] deals with L1210. Briefly: Inhibition of protein synthesis in L1210 cells by the compound was determined the reduced incorporation of [4,5-3H]L-Leu into protein. It counts as functional, Mus musculus. An outline of the steps:
as §2

Experiment [5] relates to L1210. As to the kind of experiment: Inhibition of RNA synthesis in L1210 cells by the compound was determined the reduced incorporation of [5-3H]-Urd into RNA at the concentration of 100 uM; NI denotes no inhibition. It counts as functional, cell-based. The following applies: Mus musculus. An outline of the steps:
as §2

Experiment [6] has as its system L1210. As to the kind of experiment: Compound was tested for its ability to inhibit the incorporation of [3H]dThd into DNA at concentration of 100 uM. It counts as functional. Conditions: Mus musculus. An outline of the steps: as §2
Another experiment concerns Wild type T- cell line. As to the kind of experiment: Compound was tested for its cytotoxicity against wild type T- cell line. It counts as functional, cell-based. The following applies: Homo sapiens. An outline of the steps:
as §1

Experiment [7] relates to L1210. As to the kind of experiment: Inhibition of DNA synthesis in L1210 cells by the compound was determined the reduced incorporation of incorporation of [3H]dThd into DNA at concentration of 25 uM. It counts as functional. Conditions: Mus musculus. An outline of the steps:
as §2

Activity calls are given as the source filed them. No cut-off for these calls is given here.

`Nc1nc2c(ncn2[C@@H]2O[C@H](CO)[C@@H](O)[C@H]2O)c(=O)[nH]1` [GUANOSINE]: the values for the IC50 (in experiment [1]; in the experiment with T-cell) were 7000 nM and 100 nM, respectively.

On to `Nc1nc(O)c2ncn([C@@H]3O[C@H](CO)[C@@H](O)[C@@H]3F)c2n1` [F-ARAG], for which the values for the IC50 with B-cell, with L1210 [3] and in the experiment on Wild type T- cell line were approximately 750 nM, 8500 nM and approximately 200 nM, respectively. The inhibition at 50 µM in the experiment with L1210 [2] is 62%. The Inhibition in the experiment on L1210 [4] amounted to 17%. In addition, in the experiment with L1210 [5], the inhibition result is “inactive”. In the experiment on L1210 [6], this compound gave an inhibition at 100 µM of 76%. This compound also had an inhibition at 25 µM in the experiment on L1210 [7] of 12%.

Values taken from ChEMBL document CHEMBL1123373, “9-(2-Deoxy-2-fluoro-beta-D-arabinofuranosyl)guanine: a metabolically stable cytotoxic analogue of 2'-deoxyguanosine” (J Med Chem, 1986).
